SUMO Mot1 rescue: blocks SUMOylation pathway, rescuing yeast Mot1-301 growth | 320,000 tested, 1% active | AID 2716 | S. cerevisiae Mot1-301 growth rescue, ATP luminescence, 38.5C; percent above DMSO median, 100 means doubled | growth rescue, % at 18.8 µM;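 active = every valid replicate shows activation above 250% relative to neutral control wells; inactive = the rest, any valid replicate at or below 250%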;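 note: OY570 slx delta 5 strain wells were the positive control but not used for scaling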
RTF Ca sens inh: cardiac RTF calcium desensitization. IANBD-labeled cardiac RTF, Ca2+ fluorescence. inhibition, % at 7.15 µM. 340,000 tested, 0.12% active;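 active = inhibition above the mean inhibition of all tested compounds plus 3 SD, cut at about 17% in these data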;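 note: assay run at fixed EC70 calcium of 1.6 mM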
UCH37 inh: inhibitors of human deubiquitinating enzyme UCH37; Q9Y5K5; purified proteasome/UCH37, Ub-AMC cleavage fluorescence; inhibition, % (no concentration beside the values); 330,000 tested, 0.33% active; AID 588478;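 active = mean inhibition over replicate wells above about 20%, limit read from the data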;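 note: 0% = compound-free wells with enzyme and 100% = wells lacking proteasome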
Target sequence (Q9Y5K5 whole entry, looked up): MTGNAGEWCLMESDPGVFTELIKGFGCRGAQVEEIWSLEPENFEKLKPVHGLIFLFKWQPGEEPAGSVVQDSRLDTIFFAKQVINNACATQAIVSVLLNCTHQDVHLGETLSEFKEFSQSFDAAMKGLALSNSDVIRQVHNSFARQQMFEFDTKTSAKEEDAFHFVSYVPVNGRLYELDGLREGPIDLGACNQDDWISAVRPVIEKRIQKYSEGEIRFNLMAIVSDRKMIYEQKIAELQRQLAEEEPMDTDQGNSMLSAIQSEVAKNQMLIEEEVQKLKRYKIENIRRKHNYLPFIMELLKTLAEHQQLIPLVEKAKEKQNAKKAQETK
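Material: Human UCH37 enzyme supplied as purified proteasome complex | Schedule: 30 min compound-proteasome preincubation then 25 min substrate reaction, room temperature | Detection: AMC fluorescence from Ub-AMC cleavage, excitation 355 nm, emission 460 nm | Benchmarks: Wells without proteasome as full block, compound-free enzyme plus substrate as uninhibited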
cardiac RTF act: cardiac RTF calcium sensitization; P19429+P45379; IANBD-labeled TnC RTF fluorescence at EC20 calcium; 0% EC20 calcium, 100% full calcium; activation, % at 7.2 µM; 340,000 tested, 0.24% active;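 active = activation above the mean over all tested compounds plus 3 SD, cut at about 30% in these data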;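 note: rise in fluorescence read as greater calcium sensitivity of cardiac thin filaments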
Efflux pump inh: inhibitors of Candida antifungal efflux pumps expressed in yeast | S. cerevisiae Candida pump triplex, Nile Red efflux | inhibition, % at 10 µM | 330,000 tested, 0.44% active | AID 485275;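 active = plate passing quality check with inhibition over a set limit, or well fluorescence over plate mean plus 4 SD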;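 note: Nile Red retained in pooled yeast measured as flow cytometry median fluorescence; 0% = buffer negative control and 100% = Enniatin B positive control; higher means more Nile Red kept so more efflux inhibition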
ARNT TACC3 PPI: disruptors of human ARNT/TACC3 interaction. Q9Y6A5. AlphaScreen His-ARNT PAS-B/GST-TACC3 binding, luminescence; TACC3 fragment carries E629A point mutation. inhibition, % at 9.99 µM. 390,000 tested, 0.66% active. AID 623870;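 active = mean inhibition of replicates at least 50% and at least half of replicates each reaching 50%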;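 note: 0% = complete ARNT plus TACC3 wells and 100% = ARNT alone without TACC3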
Cmpd fluor yeast: compound fluorescence in yeast efflux pump counter-screen; S. cerevisiae AD/pABC3, flow cytometry; shares compounds with Efflux pump inh; fluorescence ratio to DMSO, % at 10 µM; 1,700 tested, 4% active; AID 588517;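 active = fluorescence ratio to DMSO above its plate's cutoff, the plate mean ratio plus 5 SD, cut at about 210% in these data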;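 note: unstained yeast with no Nile Red so the signal is compound autofluorescence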
CaMdr1 efflux inh: inhibitors of Candida albicans Mdr1 efflux pump. inhibition, % at 10 µM. S. cerevisiae AD/CaMDR1, Nile Red efflux, flow cytometry. shares compounds with Efflux pump inh. AID 588518. 1,700 tested, 1% active; in the data active = inhibition above about 26%;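 note: 0% = DMSO vehicle and 100% = reference inhibitor; higher means more Nile Red retained so more efflux inhibition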
Cdr2 pump inh: inhibitors of Candida albicans Cdr2 efflux pump. Nile Red retention ratio vs DMSO, % at 10 µM. S. cerevisiae AD/CaCDR2, Nile Red retention, flow cytometry. shares compounds with Efflux pump inh. 1,700 tested, 4% active; in the data active = Nile Red retention ratio vs DMSO above about 190%;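 note: higher ratio means more blocking of Cdr2 efflux of the dye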
Cdr1 pump inh: inhibitors of Candida albicans Cdr1 efflux pump; shares compounds with Efflux pump inh; S. cerevisiae AD/CaCDR1, Nile Red efflux, flow cytometry; inhibition, % at 10 µM; 1,700 tested, 1% active; AID 588522;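 active = inhibition above the screen-wide mean plus twice its standard deviation, cut at about 32% in these data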
An asterisk follows results filed as active; · = no result given. An excerpt weighted towards active compounds, which were near 2.1% of everything screened.

SMILES	SUMO Mot1 rescue	RTF Ca sens inh	UCH37 inh	cardiac RTF act	Efflux pump inh	ARNT TACC3 PPI	Cmpd fluor yeast	CaMdr1 efflux inh	Cdr2 pump inh	Cdr1 pump inh
Cc1nn(Cc2ccccc2)c(Cl)c1C=NNC(=O)c1cccnc1	·	·	2.6	·	·	·	·	·	·	·
CCCOc1ccc(C(=O)ON=C(CC)c2ccc(C)cc2)cc1	·	·	6.7	·	·	·	·	·	·	·
Cn1c(N)c(C(=O)COC(=O)c2ccccn2)c(=O)n(C)c1=O	23.3	-6.3	1.1	2.8	1.7*	-0.8	99.0	-0.3	96.3	-0.1
O=C(NN=Cc1sc(N2CCOCC2)nc1-c1ccccc1)c1ccccc1F	·	·	2.3	·	·	·	·	·	·	·
O=C(CSc1cccc2cccnc12)NN=Cc1ccncc1	·	·	-14.8	·	·	·	·	·	·	·
O=C(Nc1ccc(O)cc1C(=O)O)c1ccc(NC(=O)c2ccco2)cc1	-5.6	14.6	7.5	-2.9	0.1	12.6	106.8	-0.2	95.4	-0.1
COc1cccc(C(=O)N(C)c2nnc(-c3ccncc3)s2)c1	1.0	-19.4	-2.2	2.2	0.1	-2.8	·	·	·	·
CCN1CCCC1CNS(=O)(=O)c1cc(Br)cc2c1N(C(=O)C1CC1)CC2 (centres undefined)	22.6	-9.1	3.5	2.2	20.5*	2.0	103.4	-0.1	97.2	0.1
Cc1ccc(NC(=O)C[n+]2cc(-c3ccc(C)cc3)n3c2CCC3)cc1	2.0	-0.8	2.8	0.4	0.1	-3.8	107.2	-0.2	98.5	0.0
CCOc1ncccc1C(=O)OCC(=O)c1c(N)n(C)c(=O)n(C)c1=O	0.0	-1.7	0.9	-3.5	0.0	-0.1	·	·	·	·
COc1ccc(CNC(=O)C(=O)NCC2OCCN2S(=O)(=O)c2ccc(OC)cc2)cc1 (centres undefined)	-0.9	-7.7	4.5	1.9	-1.0	-1.7	101.1	-0.1	98.1	-0.1
CC(C)c1c(C(=O)NN=Cc2ccc(C(F)(F)F)cc2)nnn1-c1nonc1N	·	·	4.8	·	·	·	·	·	·	·
CCn1c(SCC(=O)c2ccc(C)cc2)nnc1-c1ccncc1	-0.6	0.2	1.6	-2.1	8.2*	8.7	114.3	0.1	114.4	0.0
CCN(CC)C(=O)CSc1nnc(-c2ccccc2)n1N	-3.5	-8.2	6.9	4.5	0.0	-3.7	·	·	·	·
CC(=O)NN=c1sc2ccccc2n1C	·	·	2.0	·	·	·	·	·	·	·
O=C(CN1CCN(c2ncc(C(F)(F)F)cc2Cl)CC1)N1CCN(c2ncc(C(F)(F)F)cc2Cl)CC1	37.6	-5.3	-0.5	4.6	0.8*	·	106.7	-0.2	112.0	0.1
Cc1ccc(C(=O)Oc2ccc(Cl)c3cccnc23)cc1[N+](=O)[O-]	-29.8	0.0	4.9	-5.0	0.1	16.5	·	·	·	·
CCN(CC)c1cccc(OCC(=O)N(C)CCC#N)c1	-30.2	-14.6	-5.4	14.8	2.1*	·	202.1	0.7	142.3	1.3
COc1ccc(C=NNC(=O)COc2ccccc2Cl)cc1Cn1nc(C)cc1C	·	·	-0.1	·	·	·	·	·	·	·
COc1ccc(C=NNC(=O)c2ccccc2O)cc1Cn1cc(Cl)cn1	·	·	-50.2	·	·	·	·	·	·	·
Cc1ccc(-c2c3c([nH]c(=S)c2C#N)CCCC3)o1	-0.1	-2.4	8.1	-4.5	0.6*	-1.6	108.3	0.2	137.4	0.1
COc1cc(/C=N/NC(=O)COc2ccc(C)cc2)ccc1OC(=O)c1cccs1	14.9	1.2	·	5.3	2.1*	20.8	86.5	-0.4	98.1	-0.1
O=C1C=CC(=O)c2c(O)c(N3CCN(CCOCCO)CC3)c(Br)c(O)c21	·	4.7	·	-0.7	·	16.6	·	·	·	·
COc1ccc(/C(N)=N/OC(=O)Oc2ccccc2)cc1OC	1.5	-9.5	6.2	0.6	5.8*	·	101.4	-0.2	95.6	-0.1
Cn1cccc1C=NNC(=O)Cc1cccc2ccccc12	·	·	4.4	·	·	·	·	·	·	·
SMILES	SUMO Mot1 rescue	RTF Ca sens inh	UCH37 inh	cardiac RTF act	Efflux pump inh	ARNT TACC3 PPI	Cmpd fluor yeast	CaMdr1 efflux inh	Cdr2 pump inh	Cdr1 pump inh
O=C(NNC(=O)C1COc2ccccc2O1)c1cccc([N+](=O)[O-])c1 (centres undefined)	-14.9	3.8	-0.2	-2.1	1.2*	-0.9	106.8	0.0	97.5	-0.1
Oc1ccc(Cl)c2cccnc12	·	4.8	1.0	-1.9	·	7.5	·	·	·	·
COc1ccc2c(c1OC)C(C1c3c(cc4c(c3OC)OCO4)CCN1C)OC2=O (centres undefined)	10.0	0.4	-0.1	1.4	-0.1	-2.4	·	·	·	·
ON=Cc1cc(Cl)ccc1OCc1ccccc1Cl	·	·	3.6	·	·	·	·	·	·	·
CCN(CC)S(=O)(=O)c1ccc(N2CCOCC2)c(NC(=O)CCC2CCCCC2)c1	86.0	-9.1	1.1	-8.6	13.3*	·	101.4	-0.2	93.5	-0.1
O=C(Nc1ccc2nc3n(c(=O)c2c1)CCCCC3)c1c(F)ccc([N+](=O)[O-])c1F	-0.6	-14.0	·	-3.2	0.5	-7.7	·	·	·	·
COc1cccc(C=NNc2ncc(C(F)(F)F)cc2Cl)c1O	·	·	0.6	·	·	·	·	·	·	·
COCC(=O)NN=Cc1c(C)[nH]n(-c2ccccc2)c1=O	·	·	4.1	·	·	·	·	·	·	·
COc1ccc(CC(=O)O/N=C(\N)c2ccccc2)cc1OC	-13.2	1.0	0.3	-0.8	0.0	-5.8	107.9	-0.2	97.5	0.0
COc1ccc(C(=O)NN=Cc2ccc(OC)c(CSc3ccccn3)c2)cc1	·	·	4.9	·	·	·	·	·	·	·
Cc1ccc(S(=O)(=O)Nc2cccnc2Oc2ccc(Cl)cc2)cc1	-1.9	3.2	0.6	-0.5	0.0	3.4	·	·	·	·
COc1ccc(C(=O)N2CCN(c3ccccc3)CC2)cc1S(=O)(=O)N1CCCC1	183.8	-1.0	1.1	-0.1	6.2*	1.4	109.5	0.0	110.1	-0.2
O=C(O)CCC(=O)NNC(=O)CCC1CCCCC1	-9.5	0.0	1.6	3.6	0.1	-6.6	·	·	·	·
COc1cc(/C=C2/CC/C(=C/c3ccc(O)c(OC)c3)C2=O)ccc1O	-18.2	-13.8	5.3	5.2	0.5*	-0.6	115.9	0.0	99.7	0.0

Screening data: PubChem BioAssay, several laboratories
